For two molecules, Activity and IC50 results are on record in ChEMBL document CHEMBL1759852, “A comparative study of proapoptotic potential of cyano analogues of boswellic acid and 11-keto-boswellic acid” (Eur J Med Chem, 2011).

The source made the active and inactive calls. No cut-off for these calls is given here.

The test system of assay [1] is HL-60. Nature of the assay: Induction of apoptosis in human HL60 cells assessed as late apoptotic cells at 0.3 uM after 6 hrs using Annexin-V-FITC/propidium iodide staining by flow cytometry (reference value: 1%). The class given is functional. The essentials: (§1)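 HL-60 cells (1 × 10^6/ml) treated 6 h at varied concentrations; camptothecin 4 μM 6 h positive control. AnnexinV-FITC and propidium iodide staining per kit; FL-1 versus FL-2 flow cytometry with quadrant statistics for apoptotic and necrotic populations; representative of three experiments.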

Assay [2] has as its system HL-60. Nature of the assay: Induction of apoptosis in human HL60 cells assessed as late apoptotic cells at 1 uM after 6 hrs using Annexin-V-FITC/propidium iodide staining by flow cytometry (reference value: 1%). The class given is functional. The essentials: as §1
A further assay concerns HeLa. Nature of the assay: Cytotoxicity against human HeLa cells after 48 hrs by MTT assay. The class given is functional, cell-based. The essentials: (§2)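 HL-60 (2 × 10^4/200 μl) or HeLa (1 × 10^4/200 μl) in RPMI-1640/MEM, 10% FCS, 37 °C, 5% CO2; treated 0.1–50 μM for 48 h, DMSO vehicle <0.2%. MTT added final 3 h; formazan dissolved in DMSO, OD 570 nm (reference 620 nm). IC50 as 50% viability versus untreated control; three experiments, CV <10%.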

For assay [3], the system named is HL-60. Nature of the assay: Induction of apoptosis in human HL60 cells assessed as late apoptotic cells at 4 uM after 6 hrs using Annexin-V-FITC/propidium iodide staining by flow cytometry (reference value: 1%). The class given is functional. The essentials:
as §1

In assay [4] the test system is HL-60. Nature of the assay: Induction of apoptosis in human HL60 cells assessed as cell shrinkage and apoptotic body formation at 0.5 uM after 9 hrs by scanning electron microscopy. The class given is functional, cell-based. Summed up: (§3)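 HL-60 seeded 2 × 10^5/ml in medium with 10% FCS, treated at 0.5 and 2 μM (DMSO stock; vehicle-only controls) for 9 h at 37 °C. Fixed 2.5% glutaraldehyde in 0.1 M phosphate pH 7.2 at 4 °C 1 h, post-fixed 1% OsO4 1 h, acetone-dehydrated, critical-point dried, gold-coated; surface ultrastructure by scanning electron microscopy.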

Assay [5] deals with HL-60. The assay is described as follows: Induction of apoptosis in human HL60 cells assessed as late apoptotic cells at 2 uM after 6 hrs using Annexin-V-FITC/propidium iodide staining by flow cytometry (reference value: 1%). The class given is functional. Summed up: as §1
Assay [6] has as its system HL-60. The assay is described as follows: Induction of apoptosis in human HL60 cells assessed as apoptotic cells at 2 uM after 9 hrs by scanning electron microscopy. Format: functional, cell-based. The essentials: as §3
Assay [7] deals with HL-60. The assay is described as follows: Induction of apoptosis in human HL60 cells assessed as increase in scattered apoptotic bodies formation at 0.5 uM after 9 hrs using Hoechst 33258 staining by fluorescence microscopy. Format: functional, cell-based. Summed up: (§4)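 HL-60 cells (2 × 10^6/3 ml) treated 9 h, washed twice in PBS, fixed and stained with Hoechst 33258; nuclear morphology and apoptotic bodies examined by inverted fluorescence microscopy.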

The subject of assay [8] is HL-60. The assay is described as follows: Induction of apoptosis in human HL60 cells assessed as early apoptotic cells at 0.3 uM after 6 hrs using Annexin-V-FITC/propidium iodide staining by flow cytometry (reference value: 6%). Format: functional. Summed up:
as §1

Assay [9] relates to HL-60. The assay is described as follows: Induction of apoptosis in human HL60 cells assessed as smoothening of cell surface and blebbing of plasma membrane at 0.5 uM after 9 hrs by scanning electron microscopy. Format: functional, cell-based. The essentials:
as §3

The subject of assay [10] is HL-60. Nature of the assay: Cytotoxicity against human HL60 cells after 48 hrs by MTT assay. The class given is functional, cell-based. The settings on record: HL-60, 48 h. The essentials:
as §2

Assay [11] has as its system HL-60. The assay is described as follows: Induction of apoptosis in human HL60 cells assessed as loss of cell cytoplasmic volume at 2 uM after 9 hrs by scanning electron microscopy. Format: functional, cell-based. Summed up: as §3
Assay [12] concerns HL-60. The assay is described as follows: Induction of apoptosis in human HL60 cells assessed as early apoptotic cells at 4 uM after 6 hrs using Annexin-V-FITC/propidium iodide staining by flow cytometry (reference value: 6%). The class given is functional. The essentials:
as §1

The subject of assay [13] is HL-60. The assay is described as follows: Cell cycle arrest in human HL60 cells assessed as accumulation at sub-G1 phase at 4 uM after 18 hrs by flow cytometry relative to control. The class given is functional. The essentials: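 HL-60 cells at 1 × 10^6/ml exposed 18 h; camptothecin 4 μM for 6 h as positive control. Cells pelleted 160 × g 5 min, PBS-washed, fixed in cold 70% alcohol overnight at −20 °C, RNase (400 μg/ml) digested, PI-stained; flow cytometry, hypo-diploid (<2n DNA) sub-G0/G1 fraction scored as apoptotic.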

The test system of assay [14] is HL-60. The assay is described as follows: Induction of apoptosis in human HL60 cells assessed as early apoptotic cells at 1 uM after 6 hrs using Annexin-V-FITC/propidium iodide staining by flow cytometry (reference value: 6%). The class given is functional. The essentials: as §1
Assay [15] concerns HL-60. Nature of the assay: Induction of apoptosis in human HL60 cells assessed as early apoptotic cells at 2 uM after 6 hrs using Annexin-V-FITC/propidium iodide staining by flow cytometry (reference value: 6%). Format: functional. The essentials:
as §1

Assay [16] relates to HL-60. Nature of the assay: Induction of apoptosis in human HL60 cells assessed as nuclear condensation and blebbing at 0.5 to 2 uM after 9 hrs Hoechst 33258 staining by fluorescence microscopy. Format: functional, cell-based. Summed up: as §4
Assay [17] concerns HL-60. Nature of the assay: Cell cycle arrest in human HL60 cells assessed as accumulation at sub-G1 phase at 4 uM after 18 hrs by flow cytometry relative to control.
The subject of assay [18] is HL-60. Nature of the assay: Induction of apoptosis in human HL60 cells assessed as DNA ladder formation at 4 uM after 9 hrs by agarose gel electrophoresis. The class given is functional, cell-based.

As to `CCCCOC(=O)[C@@]1(C)C(=O)C(C#N)=C[C@]2(C)[C@H]3CC=C4[C@@H]5[C@@H](C)[C@H](C)CC[C@]5(C)CC[C@@]4(C)[C@]3(C)CC[C@@H]12`, the Activity worked out at 2% in the assay with HL-60 [1]; 1% in the assay with HL-60 [2]; 1% in the assay with HL-60 [3]; 2% in the assay on HL-60 [5]; 9% in the assay on HL-60 [8]; 12% in the assay with HL-60 [12]. The Activity came to 76% with HL-60 [13], 10% in the assay on HL-60 [14] and 11% in the assay with HL-60 [15]. Also, the IC50 with HeLa was 7.9 µM; in the assay on HL-60 [10] it was 0.42 µM. Also, the outcome in the assay on HL-60 [4], with HL-60 [6], with HL-60 [7], in the assay with HL-60 [9], in the assay with HL-60 [11] and with HL-60 [16] was Active.

In the case of `CC[C@@]1(O)C(=O)OCc2c1cc1n(c2=O)Cc2cc3ccccc3nc2-1` [CAMPTOTHECIN], the results for the Activity in the assay on HL-60 [17], in the assay on HL-60 [3] and in the assay with HL-60 [12] were 96%, 4% and 35%, respectively. Further, the result with HL-60 [18] was Active.
